Source: PubChem BioAssay (Johns Hopkins Ion Channel Center)
Kir21 inh = Kir2.1 (mouse) channel inhibition | P35561 | HEK293-Kir2.1, FluxOR thallium flux fluorescence; stronger effect = lower value | B-score at 10 µM | hit rate 0.85% among 310,000 | AID 1672;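 active = fluorescence ratio B-score at or below minus 3 SD of library scores, with starting-brightness B-score within 2 SD, cut at about -4.2 in these data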;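 also: channel flux triggered by added potassium and thallium sulfate stimulus; B-score of peak minus minimum fluorescence over baseline after thallium stimulus; more negative B-score means stronger Kir2.1 block with less thallium influx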
KCNQ1 act = potentiates or activates the human KCNQ1 potassium channel; CHO-K1 KCNQ1, thallium flux FluxOR fluorescence; stronger effect = higher value; B-score at 10 µM; hit rate 0.35% among 310,000; AID 2648;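 active = fluorescence ratio B-score, a plate-corrected score, at least three library SD, with initial intensity B-score within 5 SD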
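Assay system: stable KCNQ1 CHO-K1 line; medium: assay buffer, equal DMSO in all wells; timing: 90 min dye loading and 20 min compound exposure, both at room temperature; technique: kinetic FluxOR thallium fluorescence, 10-s 1-Hz baseline, 110-s post-stimulus read; read-out basis: B score of baseline-normalized fluorescence ratio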
KCNK9 inh = human KCNK9 channel inhibition; hit rate 1.2% among 310,000; Q9NPC2; AID 488922; B-score at 10 µM; HEK293 KCNK9, FluxOR thallium flux fluorescence; stronger effect = lower value;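 active = ratio B-score over 3 SD below the library mean, with starting fluorescence within 5 SD of its mean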;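 also: negative B-score means less thallium flux so channel inhibition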
KCNQ1 block = inhibitors of human KCNQ1 potassium channel; P51787; CHO-K1 KCNQ1, FluxOR thallium flux fluorescence; stronger effect = higher value; B-score at 10 µM; hit rate 1.3% among 310,000; AID 2642;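 active = compounds whose thallium flux B-score, printed positive for inhibition, exceeds three library SD while starting fluorescence stays within three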;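 also: channel opened by potassium depolarization with thallium stimulus after 20 min compound exposure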
hERG rescue = compounds protecting human hERG from proarrhythmic drug block | Q12809 | CHO-hERG, FluxOR thallium flux, dofetilide IC70 present | activation (rescue from dofetilide block), less the hit threshold, % at 10 µM | hit rate 0.51% among 310,000;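 active = activation above the mean of controls blocked by dofetilide plus 5 SD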;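 also: thallium influx through hERG after potassium depolarization seen as dye fluorescence rise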
Target sequence (Q12809 whole entry, looked up): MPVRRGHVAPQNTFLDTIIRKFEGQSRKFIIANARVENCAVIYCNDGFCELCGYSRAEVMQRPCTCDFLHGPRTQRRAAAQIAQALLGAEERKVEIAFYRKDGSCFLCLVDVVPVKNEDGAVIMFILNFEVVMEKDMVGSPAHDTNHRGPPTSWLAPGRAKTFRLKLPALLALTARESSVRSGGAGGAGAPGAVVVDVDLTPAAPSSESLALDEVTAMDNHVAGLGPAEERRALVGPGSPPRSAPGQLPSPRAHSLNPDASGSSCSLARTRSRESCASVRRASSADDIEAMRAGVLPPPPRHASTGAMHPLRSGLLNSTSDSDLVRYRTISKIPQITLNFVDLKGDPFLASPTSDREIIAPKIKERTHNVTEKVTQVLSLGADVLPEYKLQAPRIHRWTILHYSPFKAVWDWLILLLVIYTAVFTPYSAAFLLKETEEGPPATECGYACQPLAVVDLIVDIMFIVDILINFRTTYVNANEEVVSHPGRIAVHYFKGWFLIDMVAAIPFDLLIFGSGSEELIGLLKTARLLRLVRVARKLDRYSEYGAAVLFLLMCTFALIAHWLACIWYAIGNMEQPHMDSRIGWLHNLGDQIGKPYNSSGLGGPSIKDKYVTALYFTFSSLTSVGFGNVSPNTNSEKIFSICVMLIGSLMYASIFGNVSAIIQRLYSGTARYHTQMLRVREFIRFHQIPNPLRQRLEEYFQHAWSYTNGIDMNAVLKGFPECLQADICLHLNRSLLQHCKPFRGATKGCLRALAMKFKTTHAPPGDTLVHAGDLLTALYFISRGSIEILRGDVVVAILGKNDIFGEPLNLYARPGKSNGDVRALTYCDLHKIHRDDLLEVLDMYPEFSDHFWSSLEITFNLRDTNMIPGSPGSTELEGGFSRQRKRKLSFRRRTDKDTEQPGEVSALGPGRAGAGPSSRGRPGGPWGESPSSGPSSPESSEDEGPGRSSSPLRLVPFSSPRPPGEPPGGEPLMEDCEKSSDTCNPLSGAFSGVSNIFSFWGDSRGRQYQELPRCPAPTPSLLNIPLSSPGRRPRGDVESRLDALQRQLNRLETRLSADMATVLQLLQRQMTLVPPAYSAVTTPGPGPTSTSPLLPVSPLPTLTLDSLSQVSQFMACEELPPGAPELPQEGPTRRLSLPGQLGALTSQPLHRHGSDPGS
KCNK3 inh = human KCNK3 channel inhibition, primary screen | CHO-KCNK3 thallium flux, FluxOR fluorescence; stronger effect = lower value | B-score at 10 µM | O14649 | AID 602410 | hit rate 0.84% among 340,000;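 active = B-score under library mean minus 4 SD, starting fluorescence ratio at most library mean plus 5 SD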;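 also: more negative B-score means stronger inhibition of thallium flux through KCNK3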
KCNQ1 block val = confirmation of human KCNQ1 potassium channel inhibitors; shares compounds with KCNQ1 block; KCNQ1 cell line, FluxOR thallium flux fluorescence; hit rate 93% among 1,600; inhibition, % at 10 µM;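 active = primary screen active, with duplicate mean exceeding buffer control mean plus 3 SD of buffer wells, cut at about 28% in these data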
CHO KCNQ1 ctr = KCNQ1 inhibitor counter-screen hit in parental CHO cells | shares compounds with KCNQ1 block | parental CHO-K1, FluxOR thallium flux fluorescence ratio; stronger effect = lower value; zero means no signal rise above baseline | fluorescence ratio (Tl flux) at 10 µM | hit rate 21% among 1,600;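 active = mean of duplicate thallium-flux fluorescence ratios in parental host cells more than 5 SD below the buffer control mean, cut at about 0.38 in these data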;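 also: ratio is peak minus minimum fluorescence divided by baseline fluorescence; actives read low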
KCNQ1 ephys val = confirmation of human KCNQ1 potassium channel inhibitors by electrophysiology. shares compounds with KCNQ1 block. KCNQ1-CHO cells, automated patch clamp current. calls only at 10 µM. hit rate 20% among 490. AID 624120;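 active = KCNQ1 current drop exceeding 3 SD of negative control wells, seen in both duplicate runs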;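 also: steady state current during a 2 s step from -80 to +40 mV; negative values mean current inhibition and positive values mean potentiation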
KCNQ2 spec = KCNQ1 inhibitor that also blocks rat KCNQ2 channel; shares compounds with KCNQ1 block; KCNQ2 cells, FluxOR thallium flux fluorescence; inhibition, % at 10 µM; hit rate 71% among 1,600;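 active = mean percent inhibition of the KCNQ2 thallium signal more than 5 SD above the buffer-only control wells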;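 also: KCNQ2 expressed in CHO cells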
KCNQ1-KCNE1 inh = KCNQ1 inhibitor that also blocks human KCNQ1/KCNE1 channel; shares compounds with KCNQ1 block; KCNQ1/KCNE1 cells, FluxOR thallium flux fluorescence; inhibition, % at 10 µM; hit rate 77% among 1,600; AID 652147;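 active = mean percent inhibition of duplicate wells above the buffer-only control mean plus 3 SD of those controls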
Of the large screens only hits and unclear results are named; the others gave an inactive call (follow-up assays come after a bar, where shown). An excerpt weighted towards active compounds, which were near 3.8% of everything screened.

O=C(N/N=C/c1cccnc1)c1ccccc1Br	none
CSc1nnc(C)c(/C=C/Nc2ccc(Cl)cc2)n1	KCNQ1 block 11 | KCNQ1 block val 48 | CHO KCNQ1 ctr inactive | KCNQ2 spec inactive | KCNQ1-KCNE1 inh 88%
COCCn1c(=N)c(C(=O)NCc2ccco2)cc2c(=O)n3cc(C)ccc3nc21	none
Cc1cc(/C=C2/SC(=S)N(c3ccc([N+](=O)[O-])cc3)C2=O)c(C)n1-c1cccnc1	KCNQ1 block 16 | KCNQ1 block val 124 | CHO KCNQ1 ctr inactive | KCNQ1 ephys val inactive | KCNQ2 spec 75% | KCNQ1-KCNE1 inh 102%
Cc1cc(OCCn2ccnc2)ccc1C(C)C	KCNQ1 block 6 | KCNQ1 block val inactive | CHO KCNQ1 ctr inactive | KCNQ2 spec 64% | KCNQ1-KCNE1 inh 42%
CCOC(=O)c1cn[nH]c1NC(=S)Nc1ccc(Cl)cc1	KCNQ1 block 13 | KCNQ1 block val 78 | CHO KCNQ1 ctr inactive | KCNQ2 spec 76% | KCNQ1-KCNE1 inh 54%
CC1SC(C)C(=O)N(CC(=O)Nc2ccc([N+](=O)[O-])cc2)C1=O (centres undefined)	none
CC(N=c1ccccn1C(=O)Nc1ccc(Cl)cc1)c1ccco1 (centres undefined)	KCNQ1 block 10 (no result: KCNK3 inh) | KCNQ1 block val 62 | CHO KCNQ1 ctr inactive | KCNQ2 spec 61% | KCNQ1-KCNE1 inh inactive
CCOc1ccc(NC(=S)NCc2ccc3c(c2)OCO3)cc1	KCNQ1 block 6 | KCNQ1 block val 40 | CHO KCNQ1 ctr inactive | KCNQ2 spec 96% | KCNQ1-KCNE1 inh 38%
Cc1nn(C)cc1[C@@H]1C[C@H]2CN(Cc3cccc(Cl)c3)C(=O)[C@]23CCCN13	none
COc1ccc(C(=O)N/N=C(/C)c2cccc(NC(=O)c3ccccc3F)c2)cc1	none
CC1CCN(C(=O)c2cc3nc(-c4ccccc4)cc(-c4ccccc4)n3n2)CC1	KCNQ1 block 6 | KCNQ1 block val 112 | CHO KCNQ1 ctr inactive | KCNQ1 ephys val inactive | KCNQ2 spec 108% | KCNQ1-KCNE1 inh 182%
O=C1C(Nc2ccccc2)=C(N2CCCCC2)C(=O)c2ccccc21	none
Cc1cc2c(sc3c(C)ccc(C)c32)c(C)n1	none
COc1ccc(C(=O)CC(=O)C(=O)Nc2cc(C)ccc2C)cc1	none
COc1ccc(/C=N/NC(=O)COc2ccc(Cl)cc2Cl)cc1Cn1nc(C)cc1C	none
S=C(NCCc1ccccc1)Nc1cccc2cnccc12	KCNQ1 block 7 | KCNQ1 block val 29 | CHO KCNQ1 ctr inactive | KCNQ2 spec inactive | KCNQ1-KCNE1 inh inactive
O=C(CNC1CCCCCC1)Nc1ccc(N2CCCC2)cc1	none (no result: KCNK3 inh)
Cc1cc(CN(C)C)c(O)c(C2(C)CCCCC2)c1	none
COc1ccc(-c2csc(NC(=O)CSc3nc(SC)ns3)n2)cc1	KCNQ1 block 9 | KCNQ1 block val 114 | CHO KCNQ1 ctr inactive | KCNQ1 ephys val inactive | KCNQ2 spec 66% | KCNQ1-KCNE1 inh 116%
FC(F)(F)c1ccc(/C=N/n2c(C3CCCCC3)n[nH]c2=S)cc1	none
O=S(=O)(NCCSCc1ccc(Cl)cc1Cl)c1ccc2c(c1)OCCO2	KCNQ1 block 7, KCNK3 inh -9.1 | KCNQ1 block val 129 | CHO KCNQ1 ctr inactive | KCNQ1 ephys val inactive | KCNQ2 spec 96% | KCNQ1-KCNE1 inh 144%
CCN1CCCc2cc(CN(CCN3CCOCC3)C(=S)Nc3cccc(OC)c3)ccc21	none
O=[N+]([O-])c1ccc(N2CCN(C(=S)Nc3ccccc3)CC2)cc1	none
Cc1ccc(Cl)cc1N1CCN(Cc2nnnn2Cc2ccco2)CC1	none
Cc1cccc(NC(=O)C(C)C(=O)c2ccccc2)c1 (centres undefined)	none
CCOC(=O)C1(CC2CC2)CCN(Cc2cnc(-c3ccccc3C)nc2)CC1	KCNQ1 block 7 | KCNQ1 block val inactive | CHO KCNQ1 ctr inactive | KCNQ2 spec 78% | KCNQ1-KCNE1 inh inactive
COc1ccccc1NC(=O)CN1CCN(C2c3ccccc3-c3ccccc32)CC1	KCNQ1 block 7 | KCNQ1 block val 108 | CHO KCNQ1 ctr inactive | KCNQ1 ephys val inactive | KCNQ2 spec 100% | KCNQ1-KCNE1 inh 155%
NS(=O)(=O)c1ccc(N=Nc2c[nH]c(=O)c(O)c2)cc1	none
CCN(CC(=O)Nc1ccc2c(c1)OCCO2)C(=O)CC(NC(C)=O)c1ccccc1 (centres undefined)	none
CC(=O)c1ccc(Nc2nc(NCCO)nc(OC(C(F)(F)F)C(F)(F)F)n2)cc1	KCNQ1 block 8 | KCNQ1 block val 85 | CHO KCNQ1 ctr inactive | KCNQ2 spec inactive | KCNQ1-KCNE1 inh 114%
COc1ccc(OC)c(NC(=O)NNC(=O)COc2ccc(-c3ccccc3)cc2)c1	none
CCC(=O)N1CCc2cc(S(=O)(=O)CCC(=O)N3CCN(c4ccc(C(C)=O)cc4)CC3)ccc21	none
CCCCOc1ccc(/C=C/C(=O)OCC(=O)NC(=O)NCC(C)C)cc1OCC	none
CCCn1nc(NC(=O)c2cccs2)c2cc3cccc(C)c3nc21	KCNQ1 block 7 | KCNQ1 block val 158 | CHO KCNQ1 ctr 0.32 | KCNQ2 spec inactive | KCNQ1-KCNE1 inh active
CC(C)=CCc1cc(-c2oc3cc(O)cc(O)c3c(=O)c2O)ccc1O	none
COc1ccc(-c2nc(-c3ccc(NC(=O)c4ccncc4)cc3)no2)cc1OC	KCNQ1 block 12 | KCNQ1 block val inactive | CHO KCNQ1 ctr inactive | KCNQ2 spec 71% | KCNQ1-KCNE1 inh inactive
CCCN=C1N(C)C[C@@H]2[C@@H]3C(=O)N(C)C(=O)[C@@H]3[C@](Cc3ccccc3)(C(=O)OC)N12	none (no result: Kir21 inh, KCNQ1 act, KCNK9 inh, KCNQ1 block, hERG rescue)
Clc1ccc(CN=C(Nc2ccccc2)NC2CCCCC2)cc1	Kir21 inh -5.2, KCNQ1 block 8 | KCNQ1 block val 48 | CHO KCNQ1 ctr inactive | KCNQ2 spec inactive | KCNQ1-KCNE1 inh 38%
